# Screens as filed in PubChem BioAssay.
# Compounds with a hit are over-represented: about 2.3% of the library has one in this group of screens.
# LMPTP inh – blocks human LMPTP phosphatase. P24666. inhibition, % at 20 µM. recombinant LMPTP-A, OMFP fluorogenic substrate, fluorescence intensity. 360,000 compounds, 0.22% hits. AID 651560;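 active means compounds that cut the enzyme signal by at least half of the control window in the single-dose screen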;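 further: plate controls were DMSO wells with enzyme plus substrate for no effect and substrate without enzyme for full effect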
# Target sequence (P24666 whole entry, looked up): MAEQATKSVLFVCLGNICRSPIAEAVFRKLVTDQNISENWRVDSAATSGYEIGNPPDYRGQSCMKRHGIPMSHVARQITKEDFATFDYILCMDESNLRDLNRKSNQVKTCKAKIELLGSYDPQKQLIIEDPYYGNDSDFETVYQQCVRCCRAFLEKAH
#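 Test system: LMPTP-A phosphatase enzyme. Amount: LMPTP-A at 0.625 nM final in the reaction. Reagent: OMFP substrate, 400 µM final. Times: 50 min at room temperature. Signal: endpoint fluorescence intensity from OMFP dephosphorylation. Read-out basis: % inhibition. Benchmarks: no-enzyme and uninhibited controls.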
# Rpn11 block – inhibitors of human proteasome Rpn11. O00487. human 26S proteasome, Ub4-pepOG fluorescence polarization; 20S core pre-blocked with epoxomicin. inhibition, % at 20 µM. 360,000 compounds, 0.59% hits. AID 588493;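 active means inhibition at 20 µM, scaled to each plate's controls, above about 33%, limit read from the data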
# DNMT1 block – DNMT1 (human) enzyme inhibition; DNMT1 molecular beacon, Hinp1I cleavage, fluorescence; 360,000 compounds, 0.83% hits; inhibition (reported as % activation of signal), % at 10 µM; P26358; AID 588458; in the data active means inhibition above about 50%
# SUMO1 PPI mod – SUMO1-SIM interaction modulation. P63165. SUMO1 binding to a labelled peptide, TR-FRET, 1 h. inhibition, % at 20 µM. 360,000 compounds, 0.33% hits. AID 602429; in the data active means inhibition above about 37%
# Target sequence (P63165 whole entry, looked up): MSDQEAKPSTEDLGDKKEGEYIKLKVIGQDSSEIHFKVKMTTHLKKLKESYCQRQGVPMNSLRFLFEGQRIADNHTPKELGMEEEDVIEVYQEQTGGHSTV
# STEP inh – inhibitors of human striatal-enriched phosphatase STEP | P54829 | recombinant STEP, OMFP fluorogenic substrate, fluorescence | inhibition, % at 20 µM | 360,000 compounds, 0.25% hits;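 active means inhibition at 20 µM, scaled per plate between control wells, above about 37%, limit read from the data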;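 further: 0% = DMSO with enzyme and substrate and 100% = substrate only without enzyme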
#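 Also added – OMFP at 25 µM · Test system – STEP tyrosine phosphatase · Technique – FITC-channel fluorescence of OMFP product · Schedule – 20 min at room temperature, dark · Evaluation – control-normalized % inhibition with plate pattern correction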
# Scp-1 inhibitor – inhibitors of human Scp-1 phosphatase; 340,000 compounds, 0.88% hits; Recombinant Scp1, phosphopeptide, malachite green phosphate absorbance; inhibition, % at 20 µM;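 active means inhibition above about 50% at 20 µM, limit read from the data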;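 further: plate controls were DMSO wells with enzyme for no effect and wells lacking enzyme for full effect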
# Target sequence (Q9GZU7 76-261 limits assumed): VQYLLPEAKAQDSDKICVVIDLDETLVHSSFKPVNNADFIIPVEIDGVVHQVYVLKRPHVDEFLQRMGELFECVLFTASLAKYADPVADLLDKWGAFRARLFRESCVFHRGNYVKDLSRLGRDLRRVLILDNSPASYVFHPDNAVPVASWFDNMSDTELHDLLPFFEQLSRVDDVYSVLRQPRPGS
#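 Incubation: 45 min enzyme reaction at room temperature / System: truncated SCP-1 phosphatase (76-261aa) / Reagent: Phospho 17-mer peptide substrate / Buffer or medium: Acidic Tris acetate buffer with magnesium and detergent / Signal: absorbance at 630 nm / Doses: one concentration, 20 µM, with 1.0% DMSO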
# Scp-1 conf – confirmation of human Scp-1 phosphatase inhibitors | recombinant SCP-1 catalytic domain, phosphate release, malachite green absorbance | shares compounds with Scp-1 inhibitor | AID 540281 | 2,500 compounds, 61% hits | inhibition, % at 20 µM;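 further: plate controls were DMSO with enzyme for no effect and buffer wells lacking enzyme for full effect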
# MG interference – counter-screen for Scp-1 inhibitors: colorimetric interference. shares compounds with Scp-1 inhibitor. 2,500 tested, under 10 active. AID 540313. Colorimetric interference counterscreen, malachite green absorbance 630 nm. apparent inhibition (interference), % at 20 µM;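 further: compounds added after enzyme reaction finished so only phosphate colour detection is probed; plate controls were DMSO wells with completed Scp-1 reaction for no effect and substrate wells lacking enzyme for full effect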
# Scp1 DSF – Scp-1 (human) binding by thermal shift; thermal shift relative to vanadate control, % at 40 µM; shares compounds with Scp-1 inhibitor; 1,500 compounds, 25% hits; Recombinant SCP1, Sypro Orange thermal shift Tm; AID 540329;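 active means substances whose mean melting-temperature shift, as a percentage of the reference inhibitor's shift, reaches about 5.3%, limit read from the data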;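 further: 0% = Tm of DMSO wells and 100% = Tm with sodium orthovanadate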
# * marks the source's active call; other numbers are inactive results; x = no result shown.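 How the source made its calls, unless noted: active means inhibition of at least 30% at 20 µM; inactive means the rest.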
SMILES,LMPTP inh,Rpn11 block,DNMT1 block,SUMO1 PPI mod,STEP inh,Scp-1 inhibitor,Scp-1 conf,MG interference,others
CC(C)Cc1ccc(C(=O)NCCOc2ccccc2)o1,-0.5,0.1,3.0,-5.1,-1.9,-3.6,x,x,
COc1cccc(NC(=O)C2CCCCC2)c1,0.0,-2.3,2.4,-1.1,1.2,69.6*,-0.1,-10.1,
CC(=O)c1cccc(NC(=O)N2C3CCCC2CC(NC(=O)C2CC2)C3)c1 (configuration not stated),-2.3,-2.7,2.1,-1.8,-0.8,4.2,x,x,
Cc1cccc2cc(/C=N/NC(=O)c3ccccc3O)c(Cl)nc12,11.9,31.7,10.0,1.5,4.3,95.4*,72.7*,-19.2,Scp1 DSF=3.7
COc1ccc(-c2noc(CCC(=O)N3CCN(c4ccccc4Cl)CC3)n2)cc1,3.5,-0.3,-4.1,3.4,2.2,-4.0,x,x,
CSCCC(C(=O)Nc1c(C)cccc1C)N1CCN(c2ccc(F)cc2)CC1 (configuration not stated),-0.1,5.9,5.0,-1.7,-0.1,x,x,x,
Cc1ccnc(NS(=O)(=O)c2ccc(N3C(=O)c4c(Cl)c(Cl)c(Cl)c(Cl)c4C3=O)cc2)n1,0.2,5.5,12.0,28.9,16.9,66.9*,26.5,-14.0,
CC1=CC2=NC(=O)/C(=C\c3cccn3CCOc3ccccc3C)C(=N)N2O1,2.9,4.0,-4.2,-6.4,1.0,-11.8,x,x,
Cc1ccc2c(c1)C1OCCC1C1N2C(=O)C2C(C(=O)O)C3C=CC21O3 (configuration not stated),-0.2,-7.6,20.4,1.7,2.0,76.7*,34.2*,-17.0,Scp1 DSF=3.9
CCC(C)C1Nc2ccc(C(=O)NCCc3ccc(OC)c(OC)c3)cc2NC1=O (configuration not stated),-2.8,6.5,0.7,-2.3,1.8,-4.8,-8.4,-6.5,
O=C(COC(=O)CCOc1ccccc1)NCc1ccco1,6.4,-13.5,22.0,1.6,0.3,101.9*,57.9*,-13.9,Scp1 DSF=-1.2
C[C@@H]1CN([C@H](C)CO)C(=O)c2cc(NS(=O)(=O)c3cn(C)cn3)ccc2O[C@H]1CN(C)C(=O)Nc1ccccc1,-1.5,6.2,6.2,1.5,3.7,81.5*,21.9,-13.4,
CCCCCCn1cc(CN2CC(N3CCN(Cc4ccccc4F)CC3)CS2(=O)=O)nn1 (configuration not stated),-1.9,x,x,0.0,x,x,x,x,
Cc1nc([N+](=O)[O-])cn1CC(=O)Nc1ccc(F)c(Cl)c1,-0.1,11.4,-0.8,-1.5,-1.1,0.8,x,x,
O=C(COc1ccc(Cl)cc1)Nc1cccc(S(=O)(=O)NC2=NCCCCC2)c1,1.0,-3.6,2.5,2.5,2.1,-9.0,x,x,
O=C(C[n+]1ccc(C(=O)c2ccccc2)cc1)Nc1ccccc1OC(F)F,-1.6,5.7,-2.5,-46.5,-0.8,83.0*,-3.5,-0.2,
CN(C(=O)C1CCCO1)C1CCS(=O)(=O)C1 (configuration not stated),-2.1,-1.2,3.3,2.6,-3.6,-4.8,x,x,
CCOC(=O)N1CCN(C(=O)CSc2nc3ccccc3c(=O)n2-c2ccccc2)CC1,-1.4,-1.0,0.0,2.0,-5.9,-8.1,x,x,
CCn1c(=O)c(NC(=O)c2ccccc2)c2n(c1=S)CCCCC2,-2.3,-6.3,1.3,1.9,-5.1,60.9*,40.3*,-13.9,Scp1 DSF=-13.4
COc1ccc(NC(=O)N(C)C[C@H]2OCCCC[C@H](C)Oc3ccc(NS(=O)(=O)c4cn(C)cn4)cc3C(=O)N([C@H](C)CO)C[C@@H]2C)cc1,-1.5,-1.1,1.3,5.1,-2.4,x,x,x,
Cc1ccc(/C=C(\CCC(=O)O)c2nc3ccccc3s2)cc1[N+](=O)[O-],0.2,-4.1,0.1,-9.0,2.6,-9.3,x,x,
C[N+]1=C2CCCCCN2C(O)(c2ccccc2)C1 (configuration not stated),-2.1,-1.9,3.4,1.5,-2.6,96.2*,94.3*,-9.5,Scp1 DSF=-11.3
N=c1c(S(=O)(=O)c2ccc(Cl)cc2)cc2c(=O)n3ccccc3nc2n1Cc1ccco1,5.2,18.3,21.2,-4.1,5.2,51.6*,4.2,-1.0,
